According to ChEMBL document CHEMBL1147049, “Inhibition of MRP1/ABCC1, MRP2/ABCC2, and MRP3/ABCC3 by nucleoside, nucleotide, and non-nucleoside reverse transcriptase inhibitors” (Drug Metab Dispos, 2007):

Experiments:
Type in all cases: cell-based
Conditions in all cases: mdck-ii; call rule not given here
[1] = molecular target: T1, ATP-binding cassette sub-family C member 2 (Homo sapiens, UniProt Q92887); assay: Inhibition of human MRP2 expressed in MDCK2 cells assessed as increase in intracellular CMF fluorescence by CMFDA assay
T1 sequence (Q92887 whole entry): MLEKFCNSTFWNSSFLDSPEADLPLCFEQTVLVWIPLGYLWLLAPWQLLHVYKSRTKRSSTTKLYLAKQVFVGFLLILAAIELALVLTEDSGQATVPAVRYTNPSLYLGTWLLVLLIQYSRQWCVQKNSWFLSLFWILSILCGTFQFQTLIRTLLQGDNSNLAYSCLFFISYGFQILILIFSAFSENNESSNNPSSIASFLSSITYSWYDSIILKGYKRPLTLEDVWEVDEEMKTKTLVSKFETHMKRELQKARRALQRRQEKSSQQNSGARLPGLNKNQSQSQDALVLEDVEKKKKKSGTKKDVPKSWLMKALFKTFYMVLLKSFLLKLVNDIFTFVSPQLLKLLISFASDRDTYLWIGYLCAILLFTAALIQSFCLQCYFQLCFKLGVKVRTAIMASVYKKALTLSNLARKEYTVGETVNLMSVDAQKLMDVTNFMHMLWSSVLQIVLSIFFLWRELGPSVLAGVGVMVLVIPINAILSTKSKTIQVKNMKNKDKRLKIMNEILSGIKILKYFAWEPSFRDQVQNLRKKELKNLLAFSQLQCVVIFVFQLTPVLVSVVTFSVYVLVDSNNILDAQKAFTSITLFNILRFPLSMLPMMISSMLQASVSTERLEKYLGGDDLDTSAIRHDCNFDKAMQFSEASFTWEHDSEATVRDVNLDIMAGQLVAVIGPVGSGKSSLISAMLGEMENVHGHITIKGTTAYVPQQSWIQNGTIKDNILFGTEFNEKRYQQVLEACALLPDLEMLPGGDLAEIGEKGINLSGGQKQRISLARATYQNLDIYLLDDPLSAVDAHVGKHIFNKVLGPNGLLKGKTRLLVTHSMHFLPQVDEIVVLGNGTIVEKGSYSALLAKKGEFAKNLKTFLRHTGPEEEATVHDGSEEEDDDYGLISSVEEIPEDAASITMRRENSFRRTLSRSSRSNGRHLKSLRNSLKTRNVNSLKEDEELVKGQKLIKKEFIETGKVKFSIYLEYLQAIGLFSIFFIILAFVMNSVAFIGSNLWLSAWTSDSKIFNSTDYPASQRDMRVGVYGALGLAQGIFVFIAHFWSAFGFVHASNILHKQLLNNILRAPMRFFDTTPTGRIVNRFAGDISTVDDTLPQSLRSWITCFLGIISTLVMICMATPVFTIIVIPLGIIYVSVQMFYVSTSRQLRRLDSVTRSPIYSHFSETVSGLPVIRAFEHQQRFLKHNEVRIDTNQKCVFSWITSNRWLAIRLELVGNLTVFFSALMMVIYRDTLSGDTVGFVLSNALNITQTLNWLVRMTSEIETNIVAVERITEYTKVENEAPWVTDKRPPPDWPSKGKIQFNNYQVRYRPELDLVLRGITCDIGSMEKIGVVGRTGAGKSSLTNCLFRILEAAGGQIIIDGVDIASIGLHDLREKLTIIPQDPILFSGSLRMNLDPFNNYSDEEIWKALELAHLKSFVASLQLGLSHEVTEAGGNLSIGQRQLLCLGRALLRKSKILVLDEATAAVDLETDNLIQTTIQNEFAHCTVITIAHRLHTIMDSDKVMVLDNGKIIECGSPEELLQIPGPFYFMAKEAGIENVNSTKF
Procedure, shortened: (§1)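 MDCKII cells stably transfected with human MRP1, MRP2 or MRP3 cDNA, parental MDCKII as control, grown in DMEM with 10% FCS. Cells preincubated 30 min at 37 °C in darkness ± inhibitor in HBSS with 1 mM pyruvate, then 50 nM CMFDA (final) added for 10 min. Intracellular CMF fluorescence read by confocal laser-scanning microscopy. 20 µM MK571 positive control. At least triplicate, different days.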

[2] = molecular target: T2, Multidrug resistance-associated protein 1 (Homo sapiens, UniProt P33527); assay: Inhibition of human MRP1 expressed in MDCK2 cells assessed as increase in intracellular CMF fluorescence at 10 uM by CMFDA assay; procedure, shortened: as §1
T2 sequence (P33527 whole entry): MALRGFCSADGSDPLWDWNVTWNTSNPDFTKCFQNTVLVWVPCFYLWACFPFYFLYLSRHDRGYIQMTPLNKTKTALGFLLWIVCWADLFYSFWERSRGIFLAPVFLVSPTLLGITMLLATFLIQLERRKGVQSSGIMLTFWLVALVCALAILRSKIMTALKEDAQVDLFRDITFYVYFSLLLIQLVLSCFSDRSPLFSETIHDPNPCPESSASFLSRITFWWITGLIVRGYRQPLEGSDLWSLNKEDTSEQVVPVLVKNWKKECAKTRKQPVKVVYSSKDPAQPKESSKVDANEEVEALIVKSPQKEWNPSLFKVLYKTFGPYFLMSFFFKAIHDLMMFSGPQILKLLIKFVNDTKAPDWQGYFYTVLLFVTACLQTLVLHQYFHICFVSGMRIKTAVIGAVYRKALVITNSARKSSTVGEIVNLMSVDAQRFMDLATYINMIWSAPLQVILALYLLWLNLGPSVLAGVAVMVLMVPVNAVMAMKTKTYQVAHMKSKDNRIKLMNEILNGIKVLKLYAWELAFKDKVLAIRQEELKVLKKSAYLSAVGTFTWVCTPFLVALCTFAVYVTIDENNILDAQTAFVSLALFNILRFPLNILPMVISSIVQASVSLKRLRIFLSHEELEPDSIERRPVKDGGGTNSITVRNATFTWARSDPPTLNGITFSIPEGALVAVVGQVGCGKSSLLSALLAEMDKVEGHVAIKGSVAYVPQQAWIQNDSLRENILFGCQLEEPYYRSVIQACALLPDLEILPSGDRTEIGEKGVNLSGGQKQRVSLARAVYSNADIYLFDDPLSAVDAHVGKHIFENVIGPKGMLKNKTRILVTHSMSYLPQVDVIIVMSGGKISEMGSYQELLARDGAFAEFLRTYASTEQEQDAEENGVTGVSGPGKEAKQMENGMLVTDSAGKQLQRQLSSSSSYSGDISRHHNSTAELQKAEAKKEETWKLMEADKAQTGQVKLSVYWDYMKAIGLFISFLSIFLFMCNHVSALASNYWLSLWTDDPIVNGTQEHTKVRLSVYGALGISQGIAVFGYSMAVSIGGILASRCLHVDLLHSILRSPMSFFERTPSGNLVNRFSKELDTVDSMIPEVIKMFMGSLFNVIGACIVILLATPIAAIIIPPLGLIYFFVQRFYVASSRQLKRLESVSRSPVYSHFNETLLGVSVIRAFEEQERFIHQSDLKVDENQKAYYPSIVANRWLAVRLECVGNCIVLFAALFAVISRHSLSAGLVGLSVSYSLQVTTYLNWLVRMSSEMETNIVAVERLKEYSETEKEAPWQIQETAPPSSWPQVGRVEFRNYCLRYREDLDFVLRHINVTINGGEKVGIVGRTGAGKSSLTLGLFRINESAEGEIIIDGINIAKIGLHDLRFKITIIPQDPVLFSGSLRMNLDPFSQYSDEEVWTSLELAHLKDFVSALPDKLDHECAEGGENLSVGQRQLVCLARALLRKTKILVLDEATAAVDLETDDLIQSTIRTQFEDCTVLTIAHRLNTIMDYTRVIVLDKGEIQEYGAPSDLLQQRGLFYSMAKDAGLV

[3] = molecular target: T2, Multidrug resistance-associated protein 1; assay: Inhibition of human MRP1 expressed in MDCK2 cells assessed as increase in intracellular CMF fluorescence by CMFDA assay; procedure, shortened: as §1
[4] = molecular target: T1, ATP-binding cassette sub-family C member 2; assay: Inhibition of human MRP2 expressed in MDCK2 cells assessed as increase in intracellular CMF fluorescence at 10 uM by CMFDA assay; procedure, shortened: as §1
[5] = molecular target: T3, ATP-binding cassette sub-family C member 3 (Homo sapiens, UniProt O15438); assay: Inhibition of human MRP3 expressed in MDCK2 cells assessed as increase in intracellular CMF fluorescence at 10 uM by CMFDA assay; procedure, shortened: as §1
T3 sequence (O15438 whole entry): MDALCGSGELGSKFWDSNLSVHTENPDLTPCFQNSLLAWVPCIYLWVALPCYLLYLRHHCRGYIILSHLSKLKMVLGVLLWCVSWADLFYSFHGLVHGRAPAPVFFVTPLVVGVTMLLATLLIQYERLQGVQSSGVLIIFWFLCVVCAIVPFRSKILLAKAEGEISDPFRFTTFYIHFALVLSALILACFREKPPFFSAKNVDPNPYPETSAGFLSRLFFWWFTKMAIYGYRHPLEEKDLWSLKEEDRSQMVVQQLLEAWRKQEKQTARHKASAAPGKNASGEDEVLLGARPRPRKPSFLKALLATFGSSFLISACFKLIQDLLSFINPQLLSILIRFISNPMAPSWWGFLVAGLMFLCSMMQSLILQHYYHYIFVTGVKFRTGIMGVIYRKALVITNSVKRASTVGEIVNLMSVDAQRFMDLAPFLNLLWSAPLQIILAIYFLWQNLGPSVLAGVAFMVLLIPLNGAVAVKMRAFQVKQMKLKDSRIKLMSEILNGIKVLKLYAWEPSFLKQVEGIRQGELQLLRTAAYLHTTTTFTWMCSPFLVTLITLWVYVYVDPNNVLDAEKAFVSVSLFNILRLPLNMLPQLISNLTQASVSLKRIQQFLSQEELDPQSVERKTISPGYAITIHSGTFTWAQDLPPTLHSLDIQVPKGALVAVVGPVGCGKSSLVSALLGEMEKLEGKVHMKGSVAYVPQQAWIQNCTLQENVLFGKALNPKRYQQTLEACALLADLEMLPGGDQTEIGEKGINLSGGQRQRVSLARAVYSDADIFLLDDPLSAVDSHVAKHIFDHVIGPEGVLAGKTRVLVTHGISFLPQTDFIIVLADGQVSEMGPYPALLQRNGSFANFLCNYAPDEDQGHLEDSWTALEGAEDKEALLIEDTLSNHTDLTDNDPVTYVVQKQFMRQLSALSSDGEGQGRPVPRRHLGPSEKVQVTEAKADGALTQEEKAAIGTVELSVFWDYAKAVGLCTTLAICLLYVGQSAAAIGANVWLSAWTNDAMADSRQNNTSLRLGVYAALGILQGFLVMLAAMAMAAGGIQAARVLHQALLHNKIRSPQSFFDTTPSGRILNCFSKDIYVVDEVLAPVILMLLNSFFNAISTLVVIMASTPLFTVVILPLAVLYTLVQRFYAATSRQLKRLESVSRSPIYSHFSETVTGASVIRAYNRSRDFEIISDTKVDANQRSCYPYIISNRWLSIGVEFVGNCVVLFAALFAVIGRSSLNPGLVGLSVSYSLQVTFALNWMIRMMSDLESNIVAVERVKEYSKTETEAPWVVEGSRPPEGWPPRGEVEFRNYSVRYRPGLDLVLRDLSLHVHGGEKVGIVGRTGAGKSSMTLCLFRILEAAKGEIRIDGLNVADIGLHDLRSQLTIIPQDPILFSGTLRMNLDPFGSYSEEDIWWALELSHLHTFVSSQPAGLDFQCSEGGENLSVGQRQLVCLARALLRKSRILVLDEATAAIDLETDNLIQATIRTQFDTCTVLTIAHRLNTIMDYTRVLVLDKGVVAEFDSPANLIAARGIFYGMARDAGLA

[6] = molecular target: T3, ATP-binding cassette sub-family C member 3; assay: Inhibition of human MRP3 expressed in MDCK2 cells assessed as increase in intracellular CMF fluorescence by CMFDA assay; procedure, shortened: as §1
[7] = molecular target: T1, ATP-binding cassette sub-family C member 2; assay: Inhibition of human MRP2 expressed in MDCK2 cells assessed as increase in intracellular CMF fluorescence at 16.7 uM by CMFDA assay; procedure, shortened: as §1
[8] = molecular target: T3, ATP-binding cassette sub-family C member 3; assay: Inhibition of human MRP3 expressed in MDCK2 cells assessed as increase in intracellular CMF fluorescence at 16.7 uM by CMFDA assay; procedure, shortened: as §1
[9] = molecular target: T2, Multidrug resistance-associated protein 1; assay: Inhibition of human MRP1 expressed in MDCK2 cells assessed as increase in intracellular CMF fluorescence at 16.7 uM by CMFDA assay; procedure, shortened: as §1

| Activity [1] | Activity [2] | Activity [3] | Activity [4] | Activity [5] | Activity [6] | Activity [7] | Activity [8] | Activity [9] | Compound |
| --- | --- | --- | --- | --- | --- | --- | --- | --- | --- |
| Dose-dependent effect | Active | Dose-dependent effect | Active | Active | – | – | – | – | Nc1nc(NC2CC2)c2ncn([C@H]3C=C[C@@H](CO)C3)c2n1 [ABACAVIR] |
| Dose-dependent effect | Active | Dose-dependent effect | Active | Active | Dose-dependent effect | – | – | – | Nc1ccn([C@@H]2CS[C@H](CO)O2)c(=O)n1 [LAMIVUDINE] |
| Dose-dependent effect | Active | Dose-dependent effect | Active | Active | Dose-dependent effect | – | – | – | O=C1Nc2ccc(Cl)cc2[C@@](C#CC2CC2)(C(F)(F)F)O1 [EFAVIRENZ] |
| Dose-dependent effect | – | Dose-dependent effect | – | – | Dose-dependent effect | Active | Active | Active | CC(C)Nc1cccnc1N1CCN(C(=O)c2cc3cc(NS(C)(=O)=O)ccc3[nH]2)CC1 [DELAVIRDINE] |
| Dose-dependent effect | Active | Dose-dependent effect | Active | Active | Dose-dependent effect | – | – | – | C[C@H](Cn1cnc2c(N)ncnc21)OCP(=O)(O)O [TENOFOVIR ANHYDROUS] |
| Dose-dependent effect | Active | Dose-dependent effect | Active | Active | Dose-dependent effect | – | – | – | Nc1nc(=O)n([C@@H]2CS[C@H](CO)O2)cc1F [EMTRICITABINE] |

| Compound | Activity [1] | Activity [2] | Activity [3] | Activity [4] | Activity [5] | Activity [6] | Activity [7] | Activity [8] | Activity [9] |
| --- | --- | --- | --- | --- | --- | --- | --- | --- | --- |
| Cc1ccnc2c1NC(=O)c1cccnc1N2C1CC1 [NEVIRAPINE] | Dose-dependent effect | Active | Dose-dependent effect | Active | Active | Dose-dependent effect | – | – | – |
